The test system of experiment [1] is Canis familiaris. The experiment can be described thus: Antisecretory activity was evaluated in adult mongrel dog after iv administration at 5 mg/kg of dose, expressed as reduction of gastric output. The format is functional, Canis lupus familiaris, Stomach. An outline of the steps: (§1)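 Conscious mongrel dogs with surgical Heidenhain pouches. Histamine was infused iv at 0.4 (μg/kg)/min, giving 50–60% of maximal acid output. The test agent was given iv or orally by gavage 1 h into the infusion. Acid output (volume × titrated acid) was collected in 30-min fractions and summed over 3 h, then compared with control runs in the same dog. Usually a single dog per compound.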

For experiment [2], the system named is Rattus norvegicus. In words: Antisecretory activity was evaluated in pylorus ligated rat after ip administration at 40 mg/kg of dose, expressed as reduction of gastric output. The conditions noted are these: route intraperitoneal.
Experiment [3] deals with Canis familiaris. In words: Antisecretory activity was evaluated in adult mongrel dog after po administration at 8 mg/kg of dose, expressed as reduction of gastric output. The format is functional, Canis lupus familiaris, Stomach. An outline of the steps: as §1
Experiment [4] deals with Rattus norvegicus. The experiment can be described thus: Compound was measured for percentage inhibition of aspirin-induced ulcers at 20 mg/kg after po administration. The format is functional. The procedure, abridged:
(§2)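 Rats fasted 24 h received the test agent orally in 0.4% methylcellulose-saline, then 1 h later 100 mg/kg aspirin orally. Stomachs were removed 4 h after aspirin and opened along the greater curvature, and ulcers were counted under a 2× magnifier. Inhibition was based on mean lesion number vs controls. Eight rats per compound; Student's t test.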

Experiment [5] deals with Rattus norvegicus. In words: Compound was measured for percentage inhibition of aspirin-induced ulcers at 30 mg/kg after po administration. The format is functional. The procedure, abridged: as §2
Experiment [6] has as its system Rattus norvegicus. In words: Compound was measured for percentage inhibition of aspirin-induced ulcers at 10 mg/kg after po administration. The format is functional. An outline of the steps: as §2
For experiment [7], the system named is Canis familiaris. The experiment can be described thus: Compound was measured for percentage reduction in food stimulated canine gastric acid secretion after iv administration at 5 mg/kg dosage. The format is functional, Canis lupus familiaris, Stomach. An outline of the steps: (§3)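 Heidenhain pouch dogs given the test agent (iv or oral) together with a meal of 250 g ground cooked beef hearts. Acid output was collected and expressed as percent reduction relative to control studies in the same animal; n per entry as reported.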

The subject of experiment [8] is Canis familiaris. In words: Compound was measured for percentage reduction in food stimulated canine gastric acid secretion after po administration at 8 mg/kg dosage. The format is functional, Canis lupus familiaris, Stomach. The procedure, abridged:
as §3

Experiment [9] concerns Canis familiaris. The experiment can be described thus: Compound was measured for percentage reduction in insulin hypoglycemia stimulated canine gastric acid secretion after iv administration at 5 mg/kg dosage. The format is functional, Canis lupus familiaris, Stomach. The procedure, abridged:
(§4)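 Dogs with simple gastric fistulas. The test agent (iv or oral) was given at the time of regular insulin injection. Gastric collections were made for 3 h, and percent reduction of acid output was calculated against control studies in the same animals; n per entry as reported.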

Experiment [10] has as its system Canis familiaris. The experiment can be described thus: Compound was measured for percentage reduction in insulin hypoglycemia stimulated canine gastric acid secretion after po administration at 8 mg/kg dosage. The format is functional, Canis lupus familiaris, Stomach. The procedure, abridged:
as §4

Experiment [11] relates to Canis familiaris. The experiment can be described thus: Compound was measured for percentage reduction in dimaprit stimulated canine gastric acid secretion after iv administration at 5 mg/kg dosage. The format is functional, Canis lupus familiaris, Stomach. The procedure, abridged: (§5)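 Heidenhain pouch dogs. Acid output was summed over 3 h after dosing and expressed as percent reduction relative to control studies in the same animal; n per entry as reported.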

For experiment [12], the system named is Rattus norvegicus. The experiment can be described thus: Compound was measured for percentage inhibition of aspirin-induced ulcers at 3 mg/kg after po administration. The format is functional. An outline of the steps: as §2
In experiment [13] the test system is Canis familiaris. The experiment can be described thus: Compound was measured for percentage reduction in dimaprit stimulated canine gastric acid secretion after po administration at 8 mg/kg dosage. The format is functional, Canis lupus familiaris, Stomach. The procedure, abridged:
as §5

In experiment [14] the test system is Canis familiaris. The experiment can be described thus: Compound was measured for percentage reduction in food stimulated canine gastric acid secretion after iv administration at 5 mg/kg dosag. The format is functional, Canis lupus familiaris, Stomach. The procedure, abridged: as §3

SMILES strings stand for the structures. Some results are limits rather than exact numbers.

Take `CNC(=O)N(C)C1c2ccccc2S(=O)(=O)c2ncccc21` (stereo unspecified): the Reduction in experiment [1] and in experiment [2] was under 30% throughout.

Regarding `CNC(=O)N(C)C1c2cccnc2Oc2c(F)cccc21` (stereo unspecified), the Reduction was under 30% in [1] and 35% in experiment [2].

For the compound `CNC(=O)N(C)C1c2cc(OC)ccc2Oc2ncccc21` (stereo unspecified), the Reduction in experiment [1] was 51%; in experiment [3], under 30%; in [2] it was 59%.

`CN(C(N)=O)C1c2ccccc2Oc2ncccc21` (stereo unspecified): the Reduction in [1] is 30%; in experiment [2], 70%.

Take `CNC(=O)N(C)C1c2cccnc2Oc2c(Cl)cccc21` (stereo unspecified): the Reduction was under 30% in experiment [1] and 60% in experiment [2].

As for `CNC(=O)N(C)C1c2ccccc2Oc2cccnc21` (stereo unspecified), the values for the Reduction in [1], in experiment [3] and in experiment [2] were 38%, 34% and 37%, respectively.

For `CNC(=O)N(C)C1c2ccccc2Oc2ccncc21` (stereo unspecified), the Reduction in experiment [1] was under 30%; in experiment [2] it was 77%.

Regarding `CNC(=O)N(C)C1c2cc(Cl)c(C)cc2Oc2ncccc21` (stereo unspecified), the Reduction is under 30% in [1] and 65% in experiment [2].

`CNC(=O)N(C)C1c2cccnc2Oc2cccc(C(F)(F)F)c21` (stereo unspecified): the figures for the Reduction in experiment [1] and in experiment [2] were under 30% and 71%, respectively.

Regarding `CN(C(=O)N1CCOCC1)C1c2ccccc2Oc2ncccc21` (stereo unspecified), the figures for the Reduction in [1], in [3] and in experiment [2] were 64%, under 30% and 95%, respectively.

As to `CN(C)C(=O)N(C)C1c2ccccc2Oc2ncccc21` (stereo unspecified), the Reduction in experiment [1] was under 30%; in [2] it was 96%. The inhibition in vivo (as a rule, the percentage by which the read-out fell short of the control) at 20 mg/kg in [4] is 100%.

For `CNC(=O)N(C)C1c2cc(F)ccc2Oc2ncccc21` (stereo unspecified), the Reduction in [1] was 63%; in experiment [3], under 30%; in [2] it was 68%.

In the case of `CN(C(=O)Nc1ccccc1)C1c2ccccc2Oc2ncccc21` (stereo unspecified), the Reduction in experiment [1] is 55%; in [3], under 30%; in experiment [2], 45%.

Regarding `CN(C)C(=O)NC1c2ccccc2Oc2ncccc21` (stereo unspecified), the Reduction in experiment [1] is listed as 35%; in [3], under 30%; in experiment [2] it was 95%. This compound displayed an inhibition in vivo at 30 mg/kg in experiment [5] of 74%.

Regarding `CNC(=O)N(C)C1c2cc([N+](=O)[O-])ccc2Oc2ncccc21` (stereo unspecified), the Reduction in [1] is on record as under 30%; in [2] it was 71%.

On to `CN(C(=O)N1CCCCC1)C1c2ccccc2Oc2ncccc21` (stereo unspecified), for which the Reduction in [1] amounted to 31%; in experiment [2], 72%.

Turning to `CNC(=O)N(C)C1c2ccc(OC)cc2Oc2ncccc21` (stereo unspecified), the Reduction in experiment [1] was 54%; in experiment [3] it was under 30%; in experiment [2] it was 60%.

As to `CN/C(=N\CCSCc1nc[nH]c1C)NC#N` [CIMETIDINE], the Reduction in experiment [1] is reported as 84%; in experiment [3], 86%; in experiment [2], 74%. This compound also returned an inhibition in vivo at 10 mg/kg in experiment [6] of 67%.

Regarding `CNC(=O)N(C)C1c2ccc(C(F)(F)F)cc2Oc2ncccc21` (stereo unspecified), the values for the Reduction in experiment [1] and in experiment [2] were under 30% and 46%, respectively.

`CNC(=O)N(C)C1c2ccc(C)cc2Oc2ncccc21` (stereo unspecified): the results for the Reduction in experiment [1], in [3] and in [2] were 75%, under 30% and 81%, respectively.

As for `CNC(=O)N(C)C1c2ccccc2Oc2ncccc21` (stereo unspecified), the Reduction was 69% in [7]; under 30% in experiment [8]; 79% in [9]; under 30% in [10]; 84% in experiment [1]; under 30% in [3]. In addition, the Reduction in experiment [11] was found to be 58%. In [6], the inhibition in vivo at 10 mg/kg was 89%. Besides, in [5], the inhibition in vivo at 30 mg/kg came to 100%. The same compound yielded an inhibition in vivo at 3 mg/kg in experiment [12] of 51%.

Turning to `CN(C(=O)NC(C)(C)C)C1c2ccccc2Oc2ncccc21` (stereo unspecified), the Reduction in [1] is reported as 35%; in [3], under 30%; in experiment [2] it was 82%.

With `CN1CCN(C(=O)N(C)C2c3ccccc3Oc3ncccc32)CC1` (stereo unspecified), the Reduction is listed as under 30% in [1], under 30% in experiment [3] and 94% in experiment [2].

On to `CNC(=O)N(C)C1c2ccccc2Sc2ncccc21` (stereo unspecified), for which the Reduction in experiment [8] is given as under 30%; in [9], 97%; in experiment [10], 62%; in experiment [1], 80%; in experiment [3], under 30%; in experiment [11], 78%. For the same compound, the Reduction in experiment [13] is under 30%; in experiment [14], 78%; in [2], 96%. The compound further displayed an inhibition in vivo at 10 mg/kg in experiment [6] of 68%. For the same compound, in experiment [5], testing at 30 mg/kg gave an inhibition in vivo of 100%. Further, the inhibition in vivo at 3 mg/kg in experiment [12] is 0%.

Regarding `CNC(=O)NC1c2ccccc2Oc2ncccc21` (stereo unspecified), the Reduction in experiment [1] worked out at 31%; in experiment [2], 54%.

As for `CNC(=O)N(C)C1c2cc(CO)ccc2Oc2ncccc21` (stereo unspecified), the Reduction in experiment [1] and in experiment [2] was under 30% each time.

With `NC(=O)NC1c2ccccc2Oc2ncccc21` (stereo unspecified), the results for the Reduction in [1] and in [2] were 36% and 46%, respectively.

For the compound `CNC(=O)N(C)C1c2cc(C(=O)OC)ccc2Oc2ncccc21` (stereo unspecified), the Reduction in experiment [1] and in experiment [2] was under 30% in each case.

For `CNC(=O)N(C)C1c2cc(C)ccc2Oc2ncccc21` (stereo unspecified), the Reduction in experiment [1] is 62%; in [3], under 30%; in [2], 71%.

The record behind these values is ChEMBL document CHEMBL1121679, “Gastric antisecretory agents. 1. Antisecretory and antiulcer activity of 5H-[1]benzopyrano[2,3-b]pyridin-5-ylureas and 5H-[1]benzothiopyrano[2,3-b]pyridin-5-ylureas” (1981).
